Data set [1] deals with Rattus norvegicus. As to the kind of experiment: Antiinflammatory activity in Wistar albino rat assessed as inhibition of carrageenan-induced paw edema at 25 mg/kg, po after 3 hrs (reference value: 1.08 +/- 0.41%). Type of data set: functional. (In general: The carrageenan paw model is a standard test of acute inflammation.)
For data set [2], the system named is Rattus norvegicus. As to the kind of experiment: Antiinflammatory activity in Wistar albino rat assessed as inhibition of carrageenan-induced paw edema at 25 mg/kg, po after 2 hrs (reference value: 1.11 +/- 0.02%). Type of data set: functional.
In data set [3] the test system is Rattus norvegicus. As to the kind of experiment: Toxicity in Wistar albino rat assessed as ulcer index at 75 mg/kg/day, po administered for 4 days measured after 12 hrs fasting post-last dose. More on the design: route oral. It counts as organism-based. The note with it: in vivo. In short, it runs like this:
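Male Wistar albino rats, 170–200 g, six per group, with control and standard groups. Compounds suspended in 1% w/v Tween 80 in water and dosed orally at 75 mg/kg/day on all 4 days. Rats fasted 12 h after last dose, then decapitated. Stomach opened along greater curvature and washed with distilled water and Krebs solution. Gastric lesions counted and ulcer index calculated per Szelenyi and Thiemer.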

In data set [4] the test system is Rattus norvegicus. As to the kind of experiment: Antiinflammatory activity in Wistar albino rat assessed as inhibition of carrageenan-induced paw edema at 25 mg/kg, po after 1 hr (reference value: 0.85 +/- 0.01%). Type of data set: functional.

The source of these data is ChEMBL document CHEMBL2157865, “Novel 3-substituted-1-aryl-5-phenyl-6-anilinopyrazolo[3,4-d]pyrimidin-4-ones: docking, synthesis and pharmacological evaluation as a potential anti-inflammatory agents” (Bioorg Med Chem Lett, 2012).

Take `CSc1nn(-c2ccccc2)c2nc(Nc3ccccc3)n(-c3ccccc3)c(=O)c12`: the inhibition in vivo (commonly the percentage by which the read-out fell short of the control) at 25 mg/kg in the data set on Rattus norvegicus [1] came out at 25.4%; in the data set with Rattus norvegicus [2], 36.6%; with Rattus norvegicus [4], 46.1%. Moreover, the UI in the data set on Rattus norvegicus [3] was 4.66.
The matching figures for `CSc1nn(-c2ccc([N+](=O)[O-])cc2)c2nc(Nc3ccccc3)n(-c3ccccc3)c(=O)c12`: 26.6%, 37.7%, 42.1% and 7.5.
The matching figures for `CSc1nn(-c2ccc(S(N)(=O)=O)cc2)c2nc(Nc3ccccc3)n(-c3ccccc3)c(=O)c12`: 35.2%, 54.1%, 68.8% and 7.83.
As to `O=c1c2c(Nc3ccccc3)nn(-c3ccccc3)c2nc(Nc2ccccc2)n1-c1ccccc1`, the inhibition in vivo at 25 mg/kg with Rattus norvegicus [1] came to 17.1%; in the data set on Rattus norvegicus [2] it was 43.4%; with Rattus norvegicus [4] it was 48.1%.
The corresponding values for `O=c1c2c(Nc3ccccc3)nn(-c3ccc([N+](=O)[O-])cc3)c2nc(Nc2ccccc2)n1-c1ccccc1` are 14.1%, 40.8% and 43.9%.
Turning to `NS(=O)(=O)c1ccc(-n2nc(Nc3ccccc3)c3c(=O)n(-c4ccccc4)c(Nc4ccccc4)nc32)cc1`, the inhibition in vivo at 25 mg/kg is 39.6% with Rattus norvegicus [1], 54.8% with Rattus norvegicus [2] and 60.2% in the data set with Rattus norvegicus [4].
The matching figures for `O=c1c2c(Nc3ccc([N+](=O)[O-])cc3)nn(-c3ccccc3)c2nc(Nc2ccccc2)n1-c1ccccc1`: 15.1%, 29% and 29.4%.
The corresponding values for `O=c1c2c(Nc3ccc([N+](=O)[O-])cc3)nn(-c3ccc([N+](=O)[O-])cc3)c2nc(Nc2ccccc2)n1-c1ccccc1` are 16.8%, 19.4% and 23.9%.
The matching figures for `NS(=O)(=O)c1ccc(-n2nc(Nc3ccc([N+](=O)[O-])cc3)c3c(=O)n(-c4ccccc4)c(Nc4ccccc4)nc32)cc1`: 39.1%, 55.3% and 67%.
For `Cc1ccc(Nc2nn(-c3ccccc3)c3nc(Nc4ccccc4)n(-c4ccccc4)c(=O)c23)cc1`, the results for the inhibition in vivo at 25 mg/kg in the data set on Rattus norvegicus [1], with Rattus norvegicus [2] and in the data set with Rattus norvegicus [4] were 32.9%, 53.4% and 55.7%, respectively. Further, the UI in the data set on Rattus norvegicus [3] is 3.2.
The matching figures for `Cc1ccc(Nc2nn(-c3ccc([N+](=O)[O-])cc3)c3nc(Nc4ccccc4)n(-c4ccccc4)c(=O)c23)cc1`: 30.2%, 39.8%, 46.6% and 16.72.
The corresponding values for `Cc1ccc(Nc2nn(-c3ccc(S(N)(=O)=O)cc3)c3nc(Nc4ccccc4)n(-c4ccccc4)c(=O)c23)cc1` are 43.7%, 63.4%, 77% and 9.5.
With `O=c1c2c(Nc3ccc(Cl)cc3)nn(-c3ccccc3)c2nc(Nc2ccccc2)n1-c1ccccc1`, the inhibition in vivo at 25 mg/kg in the data set on Rattus norvegicus [1] worked out at 28.6%; in the data set with Rattus norvegicus [2], 44%; with Rattus norvegicus [4], 47.5%.
The matching figures for `O=c1c2c(Nc3ccc(Cl)cc3)nn(-c3ccc([N+](=O)[O-])cc3)c2nc(Nc2ccccc2)n1-c1ccccc1`: 20.6%, 39% and 39.6%.
The matching figures for `NS(=O)(=O)c1ccc(-n2nc(Nc3ccc(Cl)cc3)c3c(=O)n(-c4ccccc4)c(Nc4ccccc4)nc32)cc1`: 38.3%, 56.3% and 69.8%.
As for `Cc1ccc(-c2cc(C(F)(F)F)nn2-c2ccc(S(N)(=O)=O)cc2)cc1` [CELECOXIB], the inhibition in vivo at 25 mg/kg with Rattus norvegicus [1] was determined as 39.6%; with Rattus norvegicus [2] it was 58.6%; with Rattus norvegicus [4], 78.1%. Besides, the UI in the data set on Rattus norvegicus [3] came out at 9.58.
The matching figures for `O=C([O-])Cc1ccccc1Nc1c(Cl)cccc1Cl.[Na+]` [DICLOFENAC SODIUM]: 42.8%, 57.2%, 75.8% and 39.17.
